How the values were obtained:
[1] = molecular target: T1, Aldo-keto reductase family 1 member B1 (Homo sapiens, UniProt P15121); test: The compound was tested for inhibitory activity against Aldose reductase from human placenta
Procedure, shortened: (§1)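 Aldose reductase purified from human placenta, with NADP present throughout purification and storage, kept at –20 °C. Assay in 0.1 M sodium phosphate pH 7 with 10 mM D,L-glyceraldehyde substrate and 0.1 mM NADPH at 25 ± 1 °C. NADPH oxidation followed as A340 decrease. Initial rates corrected for the rate without aldehyde substrate. Ki derived from Dixon plots.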

[2] = molecular target: T1, Aldo-keto reductase family 1 member B1; test: The compound was tested for inhibitory activity against aldose reductase from human placenta; procedure, shortened: as §1

Structure (SMILES) | Ki [1] [µM] | Ki [2] [µM]
COc1c(OC)c(C=O)c2c(O)c(-c3c(C)cc4c(C(C)C)c(OC)c(OC)c(C=O)c4c3O)c(C)cc2c1C(C)C | 9.7 | –
CCCC(=O)Oc1c(-c2c(C)cc3c(C(C)C)c(O)c(O)c(C#N)c3c2OC(=O)CCC)c(C)cc2c(C(C)C)c(O)c(O)c(C#N)c12 | – | 5.3
Cc1cc2c(C(C)C)c(O)c(O)c3c2c(c1-c1c(C)cc2c(C(C)C)c(O)c(O)c4c2c1OC4=O)OC3=O | – | 0.15
COc1c(OC)c(C=O)c2c(OC)c(-c3c(C)cc4c(C(C)C)c(OC)c(OC)c(C=O)c4c3OC)c(C)cc2c1C(C)C | 56 | –
COc1c(-c2c(C)cc3c(C(C)C)c(O)c(O)c(C#N)c3c2OC)c(C)cc2c(C(C)C)c(O)c(O)c(C#N)c12 | 2.8 | –
CCC(=O)Oc1c(-c2c(C)cc3c(C(C)C)c(O)c(O)c(C#N)c3c2OC(=O)CC)c(C)cc2c(C(C)C)c(O)c(O)c(C#N)c12 | – | 6.8
CCCCCC(=O)Oc1c(-c2c(C)cc3c(C(C)C)c(O)c(O)c(C#N)c3c2OC(=O)CCCCC)c(C)cc2c(C(C)C)c(O)c(O)c(C#N)c12 | – | 3.1
Cc1cc2c(C(C)C)c(O)c(O)c(/C=N/O)c2c(O)c1-c1c(C)cc2c(C(C)C)c(O)c(O)c(/C=N/O)c2c1O | 7.8 | –
COc1c(OC)c2c3c(c(-c4c(C)cc5c(C(C)C)c(OC)c(OC)c6c5c4OC6=O)c(C)cc3c1C(C)C)OC2=O | – | 48
CCCCC(=O)Oc1c(-c2c(C)cc3c(C(C)C)c(O)c(O)c(C#N)c3c2OC(=O)CCCC)c(C)cc2c(C(C)C)c(O)c(O)c(C#N)c12 | – | 4.7
C/C=C/C(=O)Oc1c(-c2c(C)cc3c(C(C)C)c(O)c(O)c(C#N)c3c2OC(=O)/C=C/C)c(C)cc2c(C(C)C)c(O)c(O)c(C#N)c12 | 1.3 | –
Cc1cc2c(C(C)C)c(O)c(O)c(C#N)c2c(OC(=O)C(C)(C)C)c1-c1c(C)cc2c(C(C)C)c(O)c(O)c(C#N)c2c1OC(=O)C(C)(C)C | 2.5 | –
Cc1cc2c(C(C)C)c(O)c(O)c(C=O)c2c(O)c1-c1c(C)cc2c(C(C)C)c(O)c(O)c(C=O)c2c1O [GOSSYPOL] | 0.5 | –
COc1c(-c2c(C)cc3c(C(C)C)c(O)c(O)c(CO)c3c2OC)c(C)cc2c(C(C)C)c(O)c(O)c(CO)c12 | 4.3 | –
COc1c(O)c(C=O)c2c(O)c(-c3c(C)cc4c(C(C)C)c(OC)c(O)c(C=O)c4c3O)c(C)cc2c1C(C)C [6,6'-METHOXYGOSSYPOL] | 1.5 | –
COc1c(-c2c(C)cc3c(C(C)C)c(O)c(O)c(C=O)c3c2OC)c(C)cc2c(C(C)C)c(O)c(O)c(C=O)c12 | – | 0.31
Cc1cc2c(C(C)C)c(O)c(O)c3c2c(c1-c1c(C)cc2c(C(C)C)c(O)c(O)c4c2c1OC4=N)OC3=N | 9.3 | –
CC(=O)Oc1c(-c2c(C)cc3c(C(C)C)c(O)c(O)c(C#N)c3c2OC(C)=O)c(C)cc2c(C(C)C)c(O)c(O)c(C#N)c12 | – | 7.3
